Reference: ChEMBL document CHEMBL1129265, “Synthesis and characterization of pseudopeptide bradykinin B2 receptor antagonists containing the 1,3,8-triazaspiro[4.5]decan-4-one ring system” (J Med Chem, 1996)

Assays:
B2 bradykinin receptor = molecular target: T1, B2 bradykinin receptor (Homo sapiens, UniProt P30411); assay: Affinity to human Bradykinin receptor B2 in CHO cell membranes determined by displacement of [3H]-NPC 17731
T1 sequence (P30411 whole entry): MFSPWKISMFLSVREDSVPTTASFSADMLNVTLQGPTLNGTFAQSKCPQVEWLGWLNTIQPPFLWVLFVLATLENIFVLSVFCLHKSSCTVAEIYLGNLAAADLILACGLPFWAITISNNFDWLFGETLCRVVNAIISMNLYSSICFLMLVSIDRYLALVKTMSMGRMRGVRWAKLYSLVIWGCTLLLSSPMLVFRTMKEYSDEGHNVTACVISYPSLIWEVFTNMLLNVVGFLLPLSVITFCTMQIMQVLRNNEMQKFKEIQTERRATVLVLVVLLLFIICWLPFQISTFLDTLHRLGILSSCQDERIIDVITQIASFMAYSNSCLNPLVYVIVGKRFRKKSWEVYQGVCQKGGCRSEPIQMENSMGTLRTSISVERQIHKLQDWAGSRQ
How it was run: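 Membranes from CHO/K cells transfected with human B2 receptor, grown in Ham's F12 with 10% FBS and 500 ug/mL G418. Buffer: 25 mM TES, 1 mM 1,10-phenanthroline, pH 6.8, with bacitracin and 0.1% BSA. Competition versus [3H]NPC-17731, 15 pM final. 1 uM bradykinin defines nonspecific binding. 90 min at 25 °C, then filtration on PEI-soaked GF/B and scintillation counting. n=3.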

Rattus norvegicus = species on record: Rattus norvegicus; assay: Pharmacological profile in bradykinin induced assay in rats ([…] in rats); assay type: functional
How it was run: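 Anesthetized Sprague–Dawley rats, carotid mean arterial pressure, jugular iv dosing, tracheotomy. After 30 min stabilization, three bradykinin injections (12 ug/kg iv, 5 min apart) set baseline hypotension. Test agent is given iv 10–15 min later, followed 5 min after by bradykinin challenge. Successive increasing doses give a cumulative dose–response; ED50 reported, n=4.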

Oryctolagus cuniculus = species on record: Oryctolagus cuniculus; assay: Pharmacological profile in bradykinin induced assay in rabbits ([…]); assay type: functional
How it was run: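 Male New Zealand white rabbits, 1.5–2.0 kg, acepromazine premedicated, pentobarbital anesthetized. Carotid catheter records mean arterial pressure continuously. Three bolus bradykinin doses (1 ug/kg iv) set baseline. Antagonist in saline is then given iv at rising doses (0.03–1000 ug/kg), each followed after 5 min by a bradykinin bolus. Percent inhibition of hypotension per animal; ED50 by probit; n=4.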

SMILES | Ki (B2 bradykinin receptor) | ED50 (Rattus norvegicus) | ED50 (Oryctolagus cuniculus)
CCCN1CN(CC(C)=O)C(=O)C12CCN(C)CC2 | 27 nM |  | 
CC(=O)CN1CN(CCc2ccccc2)C2(CCN(C)CC2)C1=O | 0.15 nM |  | 
CC(=O)CN1CN(CC2CCCCC2)C2(CCN(C)CC2)C1=O | 6.8 nM |  | 
CC(=O)CN1CN(C2CCCCC2)C2(CCN(C)CC2)C1=O | 0.57 nM | 0.6 mg/kg | 0.0086 mg/kg
CC(=O)CN1CN(c2ccccc2)C2(CCN(C)CC2)C1=O | 7.7 nM | 0.4 mg/kg | 0.0221 mg/kg
CC(=O)CN1CN(c2ccc(C)cc2)C2(CCN(C)CC2)C1=O | 6.3 nM |  | 
